Where “and” joins values, the source holds several entries; their conditions need not be identical. Equal values may be shown once.
Tested on: HEK-293T
Experiment: Multiplex assay against HEK293T
Assay type: toxicity, cell-based
Settings: human
How it was run: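 Cells were classed with CellPathfinder machine-learning gating, first as Hoechst high-intensity objects or normal cells, then (normal cells) as healthy, pyknosed or fragmented nuclei, and finally (pyknosed cells) as mitotic or apoptotic. Staining of live cells at seeding used Hoechst33342, BioTracker Green Microtubule Cytoskeleton Dye, MitoTracker Red and Annexin V Alexa Fluor 680, with imaging on a CQ1 microscope at 37°C and 5% CO2 after compound addition. Tubulin, mitochondrial-mass and membrane-permeability phenotypes are per cents of healthy-nucleus cells.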

[1] = 12 h, 1 µM, compound concentration 1 uM
[2] = 12 h, 10 µM, compound concentration 10 uM
[3] = 24 h, 1 µM, compound concentration 1 uM
[4] = 24 h, 10 µM, compound concentration 10 uM
[5] = 48 h, 1 µM, compound concentration 1 uM
[6] = 48 h, 10 µM, compound concentration 10 uM

SMILES: COc1c(C)cc(NC(=O)c2nn(Cc3ccc(F)cc3)c3c2CN(C(=O)c2ccc[nH]2)C[C@]3(C)C(N)=O)cc1C
- Population Apoptotic (%) [1]: 42% and 38%
- Population Fragmented Nuclei (%) [1]: 6% and 7%
- Population Healthy Nuclei (%) [1]: 79% and 75%
- Population Hoechst High Intensity Objects (%) [1]: 7% and 5%
- Population Membrane Permeable-Phenotype (%) [1]: 0%
- Population Mitochondria Different-Phenotype (%) [1]: 51% and 58%
- Population Mitotic Cells (%) [1]: 57% and 61%
- Population Normal (%) [1]: 92% and 94%
- Population Pyknosed Nuclei (%) [1]: 13% and 17%
- Population Tubulin-Different-Phenotype (%) [1]: 36% and 29%
- Total Cell Count [1]: 426 and 304
- Population Apoptotic (%) [2]: 67% and 59%
- Population Fragmented Nuclei (%) [2]: 4% and 6%
- Population Healthy Nuclei (%) [2]: 77% and 71%
- Population Hoechst High Intensity Objects (%) [2]: 13%
- Population Membrane Permeable-Phenotype (%) [2]: 0%
- Population Mitochondria Different-Phenotype (%) [2]: 90% and 95%
- Population Mitotic Cells (%) [2]: 32% and 40%
- Population Normal (%) [2]: 86%
- Population Pyknosed Nuclei (%) [2]: 17% and 21%
- Population Tubulin-Different-Phenotype (%) [2]: 62% and 63%
- Total Cell Count [2]: 383 and 285
- Population Apoptotic (%) [3]: 21% and 51%
- Population Fragmented Nuclei (%) [3]: 7% and 5%
- Population Healthy Nuclei (%) [3]: 80% and 86%
- Population Hoechst High Intensity Objects (%) [3]: 4%
- Population Membrane Permeable-Phenotype (%) [3]: 0%
- Population Mitochondria Different-Phenotype (%) [3]: 30% and 43%
- Population Mitotic Cells (%) [3]: 78% and 48%
- Population Normal (%) [3]: 95%
- Population Pyknosed Nuclei (%) [3]: 12% and 7%
- Population Tubulin-Different-Phenotype (%) [3]: 24% and 16%
- Total Cell Count [3]: 574 and 422
- Population Apoptotic (%) [4]: 53% and 67%
- Population Fragmented Nuclei (%) [4]: 6% and 5%
- Population Healthy Nuclei (%) [4]: 73% and 74%
- Population Hoechst High Intensity Objects (%) [4]: 11% and 15%
- Population Membrane Permeable-Phenotype (%) [4]: 0%
- Population Mitochondria Different-Phenotype (%) [4]: 91% and 92%
- Population Mitotic Cells (%) [4]: 46% and 32%
- Population Normal (%) [4]: 88% and 84%
- Population Pyknosed Nuclei (%) [4]: 19%
- Population Tubulin-Different-Phenotype (%) [4]: 61% and 56%
- Total Cell Count [4]: 403 and 313
- Population Apoptotic (%) [5]: 21% and 39%
- Population Fragmented Nuclei (%) [5]: 11% and 12%
- Population Healthy Nuclei (%) [5]: 81%
- Population Hoechst High Intensity Objects (%) [5]: 2% and 3%
- Population Membrane Permeable-Phenotype (%) [5]: 1%
- Population Mitochondria Different-Phenotype (%) [5]: 25% and 28%
- Population Mitotic Cells (%) [5]: 78% and 60%
- Population Normal (%) [5]: 97% and 96%
- Population Pyknosed Nuclei (%) [5]: 6%
- Population Tubulin-Different-Phenotype (%) [5]: 18% and 9%
- Total Cell Count [5]: 920 and 652
- Population Apoptotic (%) [6]: 60% and 80%
- Population Fragmented Nuclei (%) [6]: 8% and 9%
- Population Healthy Nuclei (%) [6]: 76% and 81%
- Population Hoechst High Intensity Objects (%) [6]: 14% and 10%
- Population Membrane Permeable-Phenotype (%) [6]: 0%
- Population Mitochondria Different-Phenotype (%) [6]: 93% and 90%
- Population Mitotic Cells (%) [6]: 39% and 19%
- Population Normal (%) [6]: 85% and 89%
- Population Pyknosed Nuclei (%) [6]: 15% and 9%
- Population Tubulin-Different-Phenotype (%) [6]: 66% and 59%
- Total Cell Count [6]: 467 and 376

SMILES: CSc1ccccc1N1CCN(CCCCCC(=O)NC2CCCc3ccccc32)CC1.Cl (configuration not stated)
- Population Apoptotic (%) [1]: 45%
- Population Fragmented Nuclei (%) [1]: 6%
- Population Healthy Nuclei (%) [1]: 74%
- Population Hoechst High Intensity Objects (%) [1]: 8% and 12%
- Population Membrane Permeable-Phenotype (%) [1]: 0%
- Population Mitochondria Different-Phenotype (%) [1]: 68% and 75%
- Population Mitotic Cells (%) [1]: 54%
- Population Normal (%) [1]: 91% and 87%
- Population Pyknosed Nuclei (%) [1]: 18% and 19%
- Population Tubulin-Different-Phenotype (%) [1]: 59% and 43%
- Total Cell Count [1]: 391 and 322
- Population Apoptotic (%) [2]: 80% and 79%
- Population Fragmented Nuclei (%) [2]: 8% and 5%
- Population Healthy Nuclei (%) [2]: 68% and 74%
- Population Hoechst High Intensity Objects (%) [2]: 15% and 16%
- Population Membrane Permeable-Phenotype (%) [2]: 0%
- Population Mitochondria Different-Phenotype (%) [2]: 97%
- Population Mitotic Cells (%) [2]: 20%
- Population Normal (%) [2]: 84% and 83%
- Population Pyknosed Nuclei (%) [2]: 22% and 19%
- Population Tubulin-Different-Phenotype (%) [2]: 59% and 65%
- Total Cell Count [2]: 316 and 304
- Population Apoptotic (%) [3]: 36% and 41%
- Population Fragmented Nuclei (%) [3]: 8%
- Population Healthy Nuclei (%) [3]: 79% and 75%
- Population Hoechst High Intensity Objects (%) [3]: 4% and 7%
- Population Membrane Permeable-Phenotype (%) [3]: 0%
- Population Mitochondria Different-Phenotype (%) [3]: 50% and 70%
- Population Mitotic Cells (%) [3]: 63% and 58%
- Population Normal (%) [3]: 95% and 92%
- Population Pyknosed Nuclei (%) [3]: 11% and 16%
- Population Tubulin-Different-Phenotype (%) [3]: 41% and 44%
- Total Cell Count [3]: 508 and 356
- Population Apoptotic (%) [4]: 75% and 69%
- Population Fragmented Nuclei (%) [4]: 5% and 7%
- Population Healthy Nuclei (%) [4]: 70% and 73%
- Population Hoechst High Intensity Objects (%) [4]: 21% and 20%
- Population Membrane Permeable-Phenotype (%) [4]: 0%
- Population Mitochondria Different-Phenotype (%) [4]: 98% and 97%
- Population Mitotic Cells (%) [4]: 24% and 30%
- Population Normal (%) [4]: 78% and 79%
- Population Pyknosed Nuclei (%) [4]: 23% and 18%
- Population Tubulin-Different-Phenotype (%) [4]: 53% and 48%
- Total Cell Count [4]: 303 and 315
- Population Apoptotic (%) [5]: 32% and 45%
- Population Fragmented Nuclei (%) [5]: 10%
- Population Healthy Nuclei (%) [5]: 78% and 76%
- Population Hoechst High Intensity Objects (%) [5]: 4% and 6%
- Population Membrane Permeable-Phenotype (%) [5]: 0%
- Population Mitochondria Different-Phenotype (%) [5]: 39% and 59%
- Population Mitotic Cells (%) [5]: 67% and 54%
- Population Normal (%) [5]: 95% and 93%
- Population Pyknosed Nuclei (%) [5]: 10% and 13%
- Population Tubulin-Different-Phenotype (%) [5]: 27% and 31%
- Total Cell Count [5]: 747 and 471
- Population Apoptotic (%) [6]: 76% and 56%
- Population Fragmented Nuclei (%) [6]: 11% and 13%
- Population Healthy Nuclei (%) [6]: 73%
- Population Hoechst High Intensity Objects (%) [6]: 28% and 18%
- Population Membrane Permeable-Phenotype (%) [6]: 0%
- Population Mitochondria Different-Phenotype (%) [6]: 97% and 93%
- Population Mitotic Cells (%) [6]: 23% and 43%
- Population Normal (%) [6]: 71% and 81%
- Population Pyknosed Nuclei (%) [6]: 14% and 13%
- Population Tubulin-Different-Phenotype (%) [6]: 67% and 56%
- Total Cell Count [6]: 365 and 385

Reference: ChEMBL document CHEMBL5724801, “EUbOPEN Chemogenomics Library - Multiplex” (2024)
